Data taken from ChEMBL document CHEMBL4371064, “Erythrofordins D and E, two new cassaine-type diterpenes from Erythrophleum suaveolens” (2019).

Experiments:
Type in all cases: functional
SN12C = test: Growth inhibition of human SN12C cells incubated for 48 hrs by sulforhodamine B assay
In short: (§1)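 Run in the NCI-60 human tumour cell line panel with dose-response testing. GI50 was determined for each cell line from its dose-response data.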

MDA-MB-231 = test: Growth inhibition of human MDA-MB-231 cells incubated for 48 hrs by sulforhodamine B assay; settings: MDA-MB-231, 48 h; in short: as §1
HCT-116 = test: Growth inhibition of human HCT116 cells incubated for 48 hrs by sulforhodamine B assay; settings: HCT-116, 48 h; in short: as §1
ACHN = test: Growth inhibition of human ACHN cells incubated for 48 hrs by sulforhodamine B assay; in short: as §1
UACC-62 = test: Growth inhibition of human UACC62 cells incubated for 48 hrs by sulforhodamine B assay; settings: UACC-62, 48 h
In short: (§2)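 Tested in the NCI 60-human-tumour-cell-line screen using the five-dose format. GI₅₀ was derived from each cell line's dose-response. TGI and LC₅₀ were derived from the same dose-response data.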

SK-OV-3 = test: Growth inhibition of human SKOV3 cells incubated for 48 hrs by sulforhodamine B assay; settings: SK-OV-3, 48 h; in short: as §1
SK-MEL-5 = test: Growth inhibition of human SK-MEL-5 cells incubated for 48 hrs by sulforhodamine B assay; settings: SK-MEL-5, 48 h; in short: as §1
IGROV-1 = test: Growth inhibition of human IGROV1 cells incubated for 48 hrs by sulforhodamine B assay; settings: IGROV-1, 48 h; in short: as §1
OVCAR-4 = test: Growth inhibition of human OVCAR4 cells incubated for 48 hrs by sulforhodamine B assay; settings: OVCAR-4, 48 h; in short: as §1
SK-MEL-2 = test: Growth inhibition of human SK-MEL-2 cells incubated for 48 hrs by sulforhodamine B assay; settings: SK-MEL-2, 48 h; in short: as §1
CCRF-CEM = test: Growth inhibition of human CCRF-CEM cells incubated for 48 hrs by sulforhodamine B assay; in short: as §1
SW-620 = test: Growth inhibition of human SW620 cells incubated for 48 hrs by sulforhodamine B assay; settings: SW-620, 48 h; in short: as §2
786-0 = test: Growth inhibition of human 786-0 cells incubated for 48 hrs by sulforhodamine B assay; settings: 786-0, 48 h; in short: as §1
HOP-92 = test: Growth inhibition of human HOP92 cells incubated for 48 hrs by sulforhodamine B assay; settings: HOP-92, 48 h; in short: as §1
SNB-75 = test: Growth inhibition of human SNB75 cells incubated for 48 hrs by sulforhodamine B assay; settings: SNB-75, 48 h; in short: as §1
A498 = test: Growth inhibition of human A498 cells incubated for 48 hrs by sulforhodamine B assay; settings: A498, 48 h
In short: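 Run within the NCI-60 human tumour cell line panel as a dose-response screen. For each cell line the readouts are GI50, TGI and LC50. Per-line log values also feed a mean-graph analysis, in which the arithmetic mean of the log values across all lines is subtracted from each line's log value.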

Hs-578T = test: Growth inhibition of human Hs578T cells incubated for 48 hrs by sulforhodamine B assay; in short: as §1
BT-549 = test: Growth inhibition of human BT549 cells incubated for 48 hrs by sulforhodamine B assay; settings: BT-549, 48 h; in short: as §1
HT-29 = test: Growth inhibition of human HT-29 cells incubated for 48 hrs by sulforhodamine B assay; settings: HT-29, 48 h; in short: as §1
COLO 205 = test: Growth inhibition of human COLO205 cells incubated for 48 hrs by sulforhodamine B assay; settings: COLO 205, 48 h; in short: as §1
LOX IMVI = test: Growth inhibition of human LOXIMVI cells incubated for 48 hrs by sulforhodamine B assay; in short: as §1
HCT-15 = test: Growth inhibition of human HCT15 cells incubated for 48 hrs by sulforhodamine B assay; settings: HCT-15, 48 h; in short: as §1
Malme-3M = test: Growth inhibition of human MALME-3M cells incubated for 48 hrs by sulforhodamine B assay; in short: as §1
TK-10 = test: Growth inhibition of human TK10 cells incubated for 48 hrs by sulforhodamine B assay; settings: TK-10, 48 h; in short: as §2
UACC-257 = test: Growth inhibition of human UACC257 cells incubated for 48 hrs by sulforhodamine B assay; settings: UACC-257, 48 h; in short: as §2
NCI-H226 = test: Growth inhibition of human NCI-H226 cells incubated for 48 hrs by sulforhodamine B assay; settings: NCI-H226, 48 h; in short: as §1
SF-539 = test: Growth inhibition of human SF539 cells incubated for 48 hrs by sulforhodamine B assay; settings: SF-539, 48 h; in short: as §1
OVCAR-3 = test: Growth inhibition of human OVCAR3 cells incubated for 48 hrs by sulforhodamine B assay; settings: OVCAR-3, 48 h; in short: as §1
MDA-MB-468 = test: Growth inhibition of human MDA-MB-468 cells incubated for 48 hrs by sulforhodamine B assay; settings: MDA-MB-468, 48 h; in short: as §1
SNB-19 = test: Growth inhibition of human SNB19 cells incubated for 48 hrs by sulforhodamine B assay; settings: SNB-19, 48 h; in short: as §1
[1] = read-out: pLC50 (the source's name) (converted)

## COC(=O)/C=C1\CC[C@H]2[C@@H](CC(=O)[C@H]3C(C)(C)C(=O)CC[C@]23C)[C@H]1C
SN12C
  GI50: 513 nM
  LC50: > 34700 nM
SN12C; read-out: pTGI (converted)
  TGI: 1860 nM
MDA-MB-231
  GI50: 1480 nM
  LC50: > 34700 nM
MDA-MB-231; read-out: pTGI (converted)
  TGI: 7940 nM
HCT-116
  GI50: 646 nM
  LC50: 2880 nM
HCT-116; read-out: pTGI (converted)
  TGI: 1380 nM
ACHN
  GI50: 162 nM
  LC50: 1860 nM
ACHN; read-out: pTGI (converted)
  TGI: 617 nM
UACC-62
  GI50: 832 nM
  LC50: 11500 nM
UACC-62; read-out: pTGI (converted)
  TGI: 2290 nM
SK-OV-3
  GI50: 1020 nM
  LC50: > 34700 nM
SK-OV-3; read-out: pTGI (converted)
  TGI: 3160 nM
SK-MEL-5
  GI50: 708 nM
  LC50: 3160 nM
SK-MEL-5; read-out: pTGI (converted)
  TGI: 1480 nM
IGROV-1
  GI50: 1290 nM
  LC50: > 34700 nM
IGROV-1; read-out: pTGI (converted)
  TGI: 7590 nM
OVCAR-4
  GI50: 676 nM
  LC50: 5750 nM
OVCAR-4; read-out: pTGI (converted)
  TGI: 1620 nM
SK-MEL-2
  GI50: 1050 nM
  LC50 (concentration killing 50% of cells): > 34700 nM
SK-MEL-2; read-out: pTGI (converted)
  TGI: 4470 nM
CCRF-CEM
  GI50: 708 nM
  LC50: > 34700 nM
CCRF-CEM; read-out: pTGI (converted)
  TGI: 2290 nM
SW-620
  GI50: 708 nM
  LC50: 9120 nM
SW-620; read-out: pTGI (converted)
  TGI: 1700 nM
786-0
  GI50: 676 nM
  LC50: 3160 nM
786-0; read-out: pTGI (converted)
  TGI: 1450 nM
HOP-92
  GI50: 1000 nM
  LC50: > 34700 nM
HOP-92; read-out: pTGI (converted)
  TGI: 3470 nM
SNB-75
  GI50: 550 nM
  LC50 (concentration killing 50% of cells): 2630 nM
SNB-75; read-out: pTGI (converted)
  TGI: 1200 nM
A498
  LC50: > 34700 nM
A498; read-out: pTGI (converted)
  TGI: 1740 nM
Hs-578T
  GI50: 417 nM
  LC50: > 34700 nM
Hs-578T; read-out: pTGI (converted)
  TGI: 1660 nM
BT-549
  GI50: 676 nM
  LC50: 5130 nM
BT-549; read-out: pTGI (converted)
  TGI: 1660 nM
HT-29
  GI50: 955 nM
HT-29; [1]
  CC50: 12900 nM
HT-29; read-out: pTGI (converted)
  TGI: 2450 nM
COLO 205
  GI50: 1230 nM
  LC50: > 34700 nM
COLO 205; read-out: pTGI (converted)
  TGI: 5370 nM
LOX IMVI
  GI50: 692 nM
  LC50: 5250 nM
LOX IMVI; read-out: pTGI (converted)
  TGI: 1660 nM
HCT-15
  GI50: 692 nM
  LC50: 3310 nM
HCT-15; read-out: pTGI (converted)
  TGI: 1510 nM
Malme-3M
  GI50: 724 nM
  LC50: 6920 nM
Malme-3M; read-out: pTGI (converted)
  TGI: 1660 nM
TK-10
  GI50: 794 nM
  LC50 (lethal concentration killing 50% of cells): 14800 nM
TK-10; read-out: pTGI (converted)
  TGI: 2400 nM
UACC-257
  GI50: 891 nM
  LC50: 18600 nM
UACC-257; read-out: pTGI (converted)
  TGI: 2450 nM
NCI-H226
  GI50: 617 nM
  LC50: 2630 nM
NCI-H226; read-out: pTGI (converted)
  TGI: 1290 nM
SF-539
  GI50: 575 nM
  LC50: 2090 nM
SF-539; read-out: pTGI (converted)
  TGI: 1100 nM
OVCAR-3
  GI50: 661 nM
  LC50: 2510 nM
OVCAR-3; read-out: pTGI (converted)
  TGI: 1290 nM
MDA-MB-468
  GI50: 1700 nM
MDA-MB-468; [1]
  CC50: > 34700 nM
MDA-MB-468; read-out: pTGI (converted)
  TGI: 12300 nM
SNB-19
  GI50: 1200 nM
  LC50: 12900 nM
SNB-19; read-out: pTGI (converted)
  TGI: 4470 nM
